Activity calls are given as the source filed them. No cut-off for these calls is given here.
Tests used:
[1] = biological target: T1, Neuronal acetylcholine receptor; alpha4/beta2 (Homo sapiens) (UniProt P17787+P43681); assay: Partial agonist activity at human alpha4beta2 nAChR expressed in Xenopus oocytes at 10 uM incubated for 8 secs followed by compound washout measured after 241 secs by two-electrode voltage clamp technique; type: cell-based
[2] = biological target: T2, Nicotinic acetylcholine receptor alpha1/beta1/epsilon/delta (Mus musculus) (UniProt P04756+P09690+P02716+P20782); assay: Agonist activity at mouse muscle alpha1beta1epsilondelta nAChR expressed in Xenopus oocytes at 10 uM incubated for 8 secs followed by compound washout measured after 241 secs by two-electrode voltage clamp technique; type: cell-based
[3] = biological target: T2, Nicotinic acetylcholine receptor alpha1/beta1/epsilon/delta (Mus musculus); assay: Agonist activity at mouse muscle alpha1beta1epsilondelta nAChR expressed in Xenopus oocytes at 1 uM incubated for 8 secs followed by compound washout measured after 241 secs by two-electrode voltage clamp technique; type: cell-based
[4] = biological target: T3, Neuronal acetylcholine receptor; alpha3/beta4 (Homo sapiens) (UniProt P30926+P32297); assay: Antagonist activity at human alpha3beta4 nAChR expressed in Xenopus oocytes at 1 uM incubated for 8 secs followed by compound washout measured after 241 secs by two-electrode voltage clamp technique; type: cell-based
[5] = biological target: T3, Neuronal acetylcholine receptor; alpha3/beta4 (Homo sapiens); assay: Agonist activity at human alpha3beta4 nAChR expressed in Xenopus oocytes at 1 uM incubated for 8 secs followed by compound washout measured after 241 secs by two-electrode voltage clamp technique; type: cell-based
[6] = biological target: T1, Neuronal acetylcholine receptor; alpha4/beta2 (Homo sapiens); assay: Partial agonist activity at human alpha4beta2 nAChR expressed in Xenopus oocytes at 1 uM incubated for 8 secs followed by compound washout measured after 241 secs by two-electrode voltage clamp technique; type: cell-based
[7] = biological target: Neuronal acetylcholine receptor subunit alpha-7 (Homo sapiens) (UniProt P36544); assay: Agonist activity at human alpha7 nAChR expressed in Xenopus oocytes at 1 uM incubated for 12 secs followed by compound washout measured after 181 secs by two-electrode voltage clamp technique; type: cell-based
[8] = biological target: Neuronal acetylcholine receptor subunit alpha-7 (Homo sapiens) (UniProt P36544); assay: Antagonist activity at human alpha7 nAChR expressed in Xenopus oocytes assessed as inhibition of acetylcholine-induced effect at 1 uM incubated for 12 secs followed by compound washout measured after 181 secs by two-electrode voltage clamp technique; type: cell-based
[9] = biological target: T2, Nicotinic acetylcholine receptor alpha1/beta1/epsilon/delta (Mus musculus); assay: Antagonist activity at mouse muscle alpha1beta1epsilondelta nAChR expressed in Xenopus oocytes assessed as inhibition of acetylcholine-induced effect at 1 uM incubated for 8 secs followed by compound washout measured after 241 secs by two-electrode voltage clamp technique; type: cell-based
[10] = biological target: T3, Neuronal acetylcholine receptor; alpha3/beta4 (Homo sapiens); assay: Agonist activity at human alpha3beta4 nAChR expressed in Xenopus oocytes at 10 uM incubated for 8 secs followed by compound washout measured after 241 secs by two-electrode voltage clamp technique; type: cell-based
[11] = Displacement of [3H]epibatidine from Torpedo californica electroplax (alpha1)2beta1gammadelta nAChR after 90 mins by liquid scintillation counting analysis; parameters: species or system Tetronarce californica
[12] = biological target: Neuronal acetylcholine receptor subunit alpha-7 (Rattus norvegicus, UniProt Q05941); assay: Displacement of [3H]methyllycaconitine from Sprague-Dawley rat brain alpha7 nAChR after 120 mins by liquid scintillation counting analysis; type: tissue-based
Summary of the method: (§1)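 Radioligand competition binding gave Ki values, reported as mean ± SEM from 2–10 independent experiments.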

[13] = Displacement of [3H]epibatidine from calf adrenal alpha3beta4 nAChR after 90 mins by liquid scintillation counting analysis; parameters: species or system Bos taurus
[14] = biological target: Neuronal acetylcholine receptor; alpha4/beta2 (Rattus norvegicus, UniProt P09483+P12390); assay: Displacement of [3H]epibatidine from Sprague-Dawley rat brain alpha4beta2 nAChR after 90 mins by liquid scintillation counting analysis; summary of the method: as §1
Chain of Neuronal acetylcholine receptor; alpha4/beta2 (P09483 whole entry): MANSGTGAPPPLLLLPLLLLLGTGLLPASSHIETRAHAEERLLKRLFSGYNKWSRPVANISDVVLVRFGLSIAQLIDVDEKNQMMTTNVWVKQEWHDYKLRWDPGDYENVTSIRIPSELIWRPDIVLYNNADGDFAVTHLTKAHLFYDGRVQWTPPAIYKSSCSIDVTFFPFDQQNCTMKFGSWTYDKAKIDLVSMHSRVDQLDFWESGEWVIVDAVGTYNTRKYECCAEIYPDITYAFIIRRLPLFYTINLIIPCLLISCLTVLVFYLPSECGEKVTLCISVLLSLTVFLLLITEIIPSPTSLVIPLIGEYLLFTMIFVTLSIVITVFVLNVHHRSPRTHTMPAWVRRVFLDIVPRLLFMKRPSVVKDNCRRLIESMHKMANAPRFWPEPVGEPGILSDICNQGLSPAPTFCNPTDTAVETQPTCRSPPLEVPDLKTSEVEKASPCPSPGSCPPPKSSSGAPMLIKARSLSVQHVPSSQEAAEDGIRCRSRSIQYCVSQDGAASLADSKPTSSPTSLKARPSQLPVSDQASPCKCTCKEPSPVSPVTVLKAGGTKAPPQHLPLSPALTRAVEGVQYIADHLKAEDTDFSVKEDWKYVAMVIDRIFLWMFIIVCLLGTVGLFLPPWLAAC
Chain of Neuronal acetylcholine receptor; alpha4/beta2 (P12390 whole entry): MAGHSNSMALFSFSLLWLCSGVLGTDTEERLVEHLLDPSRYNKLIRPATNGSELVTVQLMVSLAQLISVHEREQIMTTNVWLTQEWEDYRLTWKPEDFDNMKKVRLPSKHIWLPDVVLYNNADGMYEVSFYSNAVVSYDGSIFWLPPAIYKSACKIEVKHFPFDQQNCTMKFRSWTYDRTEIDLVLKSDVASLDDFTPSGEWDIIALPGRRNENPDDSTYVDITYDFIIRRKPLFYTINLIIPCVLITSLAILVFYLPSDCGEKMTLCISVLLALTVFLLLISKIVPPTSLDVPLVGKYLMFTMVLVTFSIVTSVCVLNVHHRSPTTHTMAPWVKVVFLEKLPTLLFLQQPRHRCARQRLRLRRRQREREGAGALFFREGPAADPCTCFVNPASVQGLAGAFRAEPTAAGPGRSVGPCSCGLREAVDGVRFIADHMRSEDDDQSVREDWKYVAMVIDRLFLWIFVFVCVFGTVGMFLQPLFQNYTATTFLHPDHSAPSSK

Chain of Neuronal acetylcholine receptor subunit alpha-7 (Q05941 whole entry): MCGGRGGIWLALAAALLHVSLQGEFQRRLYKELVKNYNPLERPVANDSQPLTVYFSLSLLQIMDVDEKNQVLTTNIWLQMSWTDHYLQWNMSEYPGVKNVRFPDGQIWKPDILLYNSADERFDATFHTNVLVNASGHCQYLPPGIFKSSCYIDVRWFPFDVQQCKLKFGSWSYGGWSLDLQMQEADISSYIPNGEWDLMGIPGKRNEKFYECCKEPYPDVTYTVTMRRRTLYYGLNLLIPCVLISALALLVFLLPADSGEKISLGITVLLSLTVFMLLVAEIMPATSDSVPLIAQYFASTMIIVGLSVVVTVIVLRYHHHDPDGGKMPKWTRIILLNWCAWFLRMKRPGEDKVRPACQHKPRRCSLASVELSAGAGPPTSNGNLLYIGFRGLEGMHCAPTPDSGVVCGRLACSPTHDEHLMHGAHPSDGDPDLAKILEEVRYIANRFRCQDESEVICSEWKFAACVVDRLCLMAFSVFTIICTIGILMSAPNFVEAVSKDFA
Chain of Neuronal acetylcholine receptor subunit alpha-7 (Homo sapiens) (P36544 whole entry): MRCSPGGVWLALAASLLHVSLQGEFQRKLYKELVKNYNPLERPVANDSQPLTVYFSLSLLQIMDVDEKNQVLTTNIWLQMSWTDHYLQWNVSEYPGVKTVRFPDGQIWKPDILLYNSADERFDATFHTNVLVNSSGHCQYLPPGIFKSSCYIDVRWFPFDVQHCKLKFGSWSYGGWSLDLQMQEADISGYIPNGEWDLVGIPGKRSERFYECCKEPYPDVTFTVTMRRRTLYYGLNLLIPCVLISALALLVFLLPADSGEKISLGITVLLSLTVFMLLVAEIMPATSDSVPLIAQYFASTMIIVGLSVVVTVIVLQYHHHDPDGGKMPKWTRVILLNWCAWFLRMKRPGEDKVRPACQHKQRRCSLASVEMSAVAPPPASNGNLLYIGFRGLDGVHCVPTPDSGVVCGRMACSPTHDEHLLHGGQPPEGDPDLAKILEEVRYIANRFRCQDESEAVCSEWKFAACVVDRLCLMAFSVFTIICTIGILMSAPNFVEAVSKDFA

SMILES | Activity [1] | Activity [2] | Activity [3] | Activity [4] | Activity [5] | Activity [6] | Activity [7] | inhibition [8] | inhibition [9] | Activity [10] | Ki [11] [µM] | Ki [12] [nM] | Ki [13] [nM] | Ki [14] [nM]
O=C(Cc1ccc2c(c1)OCO2)N1C[C@@H]2CNC[C@@H](C2)C1 | Active | inactive | inactive | inactive | inactive | Active | inactive | inactive | inactive | inactive | > 5 | > 1000 | > 1000 | 13.2
COc1ccccc1/C=C/C(=O)N1C[C@@H]2CNC[C@@H](C2)C1 |  |  |  |  |  |  |  |  |  |  | > 10 |  |  | 172
COc1ccccc1C#CC(=O)N1C[C@@H]2CNC[C@@H](C2)C1 |  |  |  |  |  |  |  |  |  |  | > 5 | > 1000 | > 1000 | 242
COc1cccc(C#CC(=O)N2C[C@@H]3CNC[C@@H](C3)C2)c1 |  |  |  |  |  |  |  |  |  |  | > 5 | > 1000 | > 1000 | 6.3
O=c1c(-c2cccnc2)ccc2n1C[C@@H]1CNC[C@H]2C1 |  |  |  |  |  |  |  |  |  |  | > 5 |  |  | 
O=C(/C=C/c1cccc(Cl)c1)N1C[C@@H]2CNC[C@@H](C2)C1 | Active | inactive |  | inactive |  |  |  | inactive | inactive | inactive |  | > 10000 |  | 23.7
COc1cc(CCC(=O)N2C[C@@H]3CNC[C@@H](C3)C2)cc(OC)c1OC |  |  |  |  |  |  |  |  |  |  |  | > 10000 | > 5000 | 233
O=C(/C=C/c1cccc(Br)c1)N1C[C@@H]2CNC[C@@H](C2)C1 |  |  |  |  |  |  |  |  |  |  |  | > 10000 |  | 24.6
O=C(c1csc(-c2ccncc2)n1)N1C[C@@H]2CNC[C@@H](C2)C1 |  |  |  |  |  |  |  |  |  |  |  |  |  | > 1000
O=C(CCc1ccccc1)N1C[C@@H]2CNC[C@@H](C2)C1 | Active | inactive | inactive | inactive | inactive | Active | inactive | inactive | inactive | inactive |  | > 10000 | 396 | 52.5
O=C(c1ccccc1)N1C[C@@H]2CNC[C@@H](C2)C1 |  |  |  |  |  |  |  |  |  |  | > 10 |  | > 5000 | 
O=C(/C=C/c1ccc(F)cc1)N1C[C@@H]2CNC[C@@H](C2)C1 | Active | inactive |  | inactive |  |  |  | inactive | inactive |  | > 10 | > 5000 | > 5000 | 20.7
O=c1c(-c2ccncc2)ccc2n1C[C@@H]1CNC[C@H]2C1 |  |  |  |  |  |  |  |  |  |  | > 10 | > 10000 |  | 3.9
O=C(/C=C/c1cccs1)N1C[C@@H]2CNC[C@@H](C2)C1 |  |  |  |  |  |  |  |  |  |  |  | > 10000 | 2000 | 96.9
O=C(/C=C/c1cccc2ccccc12)N1C[C@@H]2CNC[C@@H](C2)C1 |  |  |  |  |  |  |  |  |  |  | > 5 | > 1000 | > 5000 | 297
O=C(/C=C/c1cccnc1)N1C[C@@H]2CNC[C@@H](C2)C1 | Active | inactive | inactive | inactive | inactive | Active | inactive | inactive | inactive | inactive | > 5 | > 1000 | > 1000 | 32.6
O=C(/C=C/c1cccc([N+](=O)[O-])c1)N1C[C@@H]2CNC[C@@H](C2)C1 |  |  |  |  |  |  |  |  |  |  | > 10 |  | > 1000 | 38.9
O=C(Cc1ccc2ccccc2c1)N1C[C@@H]2CNC[C@@H](C2)C1 | Active | inactive |  | inactive |  |  |  | inactive | inactive | inactive | > 5 | > 1000 | > 1000 | 10.2

SMILES | Activity [1] | Activity [2] | Activity [3] | Activity [4] | Activity [5] | Activity [6] | Activity [7] | inhibition [8] | inhibition [9] | Activity [10] | Ki [11] [µM] | Ki [12] [nM] | Ki [13] [nM] | Ki [14] [nM]
O=C(c1ccc(-c2ccccc2)cc1)N1C[C@@H]2CNC[C@@H](C2)C1 |  |  |  |  |  |  |  |  |  |  |  |  | 1090 | 
O=C(C#Cc1cccc2ccccc12)N1C[C@@H]2CNC[C@@H](C2)C1 |  |  |  |  |  |  |  |  |  |  | > 5 | > 1000 | > 1000 | 46
O=C(C#Cc1ccccc1)N1C[C@@H]2CNC[C@@H](C2)C1 | Active | inactive |  | inactive |  |  |  | inactive | inactive | inactive | > 1 | > 5000 | > 1000 | 10.9
O=C(C#Cc1cccc(F)c1)N1C[C@@H]2CNC[C@@H](C2)C1 |  |  |  |  |  |  |  |  |  |  | > 5 | > 1000 | > 1000 | 7.1
O=C(CCc1cccnc1)N1C[C@@H]2CNC[C@@H](C2)C1 | Active | inactive |  | inactive |  |  |  | inactive | inactive | inactive | > 5 | > 5000 | > 5000 | 39
O=C(Cc1ccccc1)N1C[C@@H]2CNC[C@@H](C2)C1 | Active | inactive | inactive | inactive | inactive | Active | inactive | inactive | inactive | inactive |  | > 10000 |  | 57.6
COc1ccc(C#CC(=O)N2C[C@@H]3CNC[C@@H](C3)C2)cc1 |  |  |  |  |  |  |  |  |  |  | > 5 | > 1000 | > 1000 | 7.8
O=c1c(-c2ccc3c(c2)OCO3)ccc2n1C[C@@H]1CNC[C@H]2C1 |  |  |  |  |  |  |  |  |  |  | > 10 | > 10000 | > 10000 | 110
COc1ccc(/C=C/C(=O)N2C[C@@H]3CNC[C@@H](C3)C2)cc1 | Active | inactive | inactive | inactive | inactive | Active | inactive | inactive | inactive | inactive |  |  |  | 39.6
O=c1c(-c2ccccc2)ccc2n1C[C@@H]1CNC[C@H]2C1 |  |  |  |  |  |  |  |  |  |  | > 10 | > 10000 | > 10000 | 128
O=C(Cc1c(F)c(F)c(F)c(F)c1F)N1C[C@@H]2CNC[C@@H](C2)C1 |  |  |  |  |  |  |  |  |  |  |  |  |  | > 5000
O=c1cccc2n1C[C@@H]1CNC[C@H]2C1 [CYTISINICLINE] |  |  |  |  |  |  |  |  |  |  | 1.3 | 261 | 18 | 
O=C(/C=C/c1ccsc1)N1C[C@@H]2CNC[C@@H](C2)C1 | Active | inactive |  | inactive |  |  |  | inactive | inactive | inactive |  | > 10000 |  | 57.1
Cc1ccc(C#CC(=O)N2C[C@@H]3CNC[C@@H](C3)C2)cc1 |  |  |  |  |  |  |  |  |  |  | > 5 | > 1000 | > 1000 | 10.9
O=C(/C=C/c1ccco1)N1C[C@@H]2CNC[C@@H](C2)C1 |  |  |  |  |  |  |  |  |  |  | > 5 | > 1000 | > 1000 | 288
O=C(COc1ccccc1Cl)N1C[C@@H]2CNC[C@@H](C2)C1 |  |  |  |  |  |  |  |  |  |  | > 5 | > 5000 | > 5000 | 548
Cc1cc(CC(=O)N2C[C@@H]3CNC[C@@H](C3)C2)on1 |  |  | inactive | inactive | inactive | Active | inactive | inactive | inactive |  |  | > 1000 | > 1000 | 46.9

Reference: ChEMBL document CHEMBL3091445, “The 3,7-diazabicyclo[3.3.1]nonane scaffold for subtype selective nicotinic acetylcholine receptor ligands. Part 2: carboxamide derivatives with different spacer motifs” (Bioorg Med Chem, 2013)
